Redox H2O2 prof = compounds producing H2O2 with reducing agent – biochemical, NIH compound library profiling, artefact control for MLSCN library redox annotation, primary screen | DTT-dependent redox cycling H2O2, phenol red/HRP absorbance; 100% = 100 µM peroxide control, 0% = buffer | 200,000 tested, 0.03% active | AID 878 | activation, % at 10 µM;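 active = activation of at least 50% relative to the plate's high and low controls in the primary single-dose screen; inactive = activation below 50%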;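 note: compound incubated with DTT at 0.8 mM final as the reducing agent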
b-catenin transl = modulators of beta-catenin nuclear translocation; HeLa beta-catenin nuclear translocation, immunofluorescence imaging; nuclear translocation activity, % at 5 µM; 190,000 tested, 0.3% active; AID 1665;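 active = nuclear translocation activity above 50% at 5 µM, with a well cell count of 50 or more; inconclusive = wells under 50 cells across six images, flagged as toxic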;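 note: per-cell ratio of nuclear to cytoplasmic median beta-catenin stain intensity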
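Assay system: human HeLa cells, native beta-catenin; doses: 5 µM primary, 0.02–20 µM confirmation; incubation: compound treatment 24 h, 37°C, 5% CO2; technique: fluorescence imaging of beta-catenin antibody stain plus DAPI; measure: % activation, nuclear-to-cytoplasmic median beta-catenin signal ratio per cell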
ROMK mod = human ROMK K+ channel modulation, primary screen. P48048. Tet-inducible ROMK, thallium flux fluorescence; actives lie on both sides. B-score at 10 µM. 130,000 tested, 2% active. AID 1918;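 active = signal ratio slope over the read window, or its plate-corrected B-score, at least 3 SD from the plate mean, either direction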;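 note: B-score of the F/F0 ratio slope over 7 to 12 s after thallium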
MT stabilize HCS = stabilizes microtubules in HeLa cells. HeLa tubulin immunostaining HCS, 24 h; share of cells brighter than vehicle mean+2SD. % tubulin-high responders, % at 10 µM. 200,000 tested, 0.83% active;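 active = plate Z-score above 3 for both tubulin-high and condensed-nucleus cell shares, with cell loss under 80%, at 10 µM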;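 note: anti alpha tubulin signal scored within the nucleus-defined area of each cell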
KCC2 mod = modulates chloride dependent transport by human KCC2. KCC2 cells, thallium flux FluoZin-2 fluorescence. B-score of Tl+ flux slope (higher = more flux/activation; lower = inhibition) at 10 µM. AID 1456. Q9H2X9. 190,000 tested, 2.2% active;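 active = thallium flux slope and its plate-corrected score both differing from the plate sample mean at a set confidence after two filtering rounds, in either direction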;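 note: slope of fluorescence scaled to starting intensity during 10 to 20 s after thallium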
Target sequence (Q9H2X9 whole entry, looked up): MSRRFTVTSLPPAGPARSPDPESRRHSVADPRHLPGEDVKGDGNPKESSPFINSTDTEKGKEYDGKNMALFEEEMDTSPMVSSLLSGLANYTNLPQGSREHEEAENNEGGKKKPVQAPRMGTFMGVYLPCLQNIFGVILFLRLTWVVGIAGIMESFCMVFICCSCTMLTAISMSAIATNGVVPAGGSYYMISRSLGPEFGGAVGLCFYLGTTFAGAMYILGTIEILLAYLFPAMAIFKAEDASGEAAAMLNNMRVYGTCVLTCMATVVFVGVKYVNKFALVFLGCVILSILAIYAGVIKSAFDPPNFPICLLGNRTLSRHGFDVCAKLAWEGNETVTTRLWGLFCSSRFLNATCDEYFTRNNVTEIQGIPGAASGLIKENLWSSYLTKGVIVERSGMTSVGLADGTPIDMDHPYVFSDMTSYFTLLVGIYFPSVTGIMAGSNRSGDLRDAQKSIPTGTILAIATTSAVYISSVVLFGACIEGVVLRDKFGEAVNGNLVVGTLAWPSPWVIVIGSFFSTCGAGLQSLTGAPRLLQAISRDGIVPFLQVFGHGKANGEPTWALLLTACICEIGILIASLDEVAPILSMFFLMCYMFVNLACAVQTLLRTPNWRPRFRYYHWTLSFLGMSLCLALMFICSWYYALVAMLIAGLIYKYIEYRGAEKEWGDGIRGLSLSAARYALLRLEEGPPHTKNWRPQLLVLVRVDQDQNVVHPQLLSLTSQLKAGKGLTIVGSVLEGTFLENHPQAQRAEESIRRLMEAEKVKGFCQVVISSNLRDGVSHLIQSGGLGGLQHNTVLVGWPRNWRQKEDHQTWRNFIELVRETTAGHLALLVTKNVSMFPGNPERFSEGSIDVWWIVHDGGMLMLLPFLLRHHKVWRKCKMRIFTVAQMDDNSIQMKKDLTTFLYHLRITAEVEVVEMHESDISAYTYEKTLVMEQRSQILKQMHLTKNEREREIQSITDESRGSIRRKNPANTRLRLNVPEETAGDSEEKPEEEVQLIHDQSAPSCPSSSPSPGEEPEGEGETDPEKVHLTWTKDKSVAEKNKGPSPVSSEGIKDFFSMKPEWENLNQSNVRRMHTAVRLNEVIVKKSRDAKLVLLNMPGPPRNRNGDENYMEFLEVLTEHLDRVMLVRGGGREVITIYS
KCC2 secondary = KCC2 (human) modulation, secondary assay; 3,700 tested, 15% active; HEK293-KCC2, thallium flux, FluoZin2 fluorescence; active compounds read high; normalised thallium flux (F/F0 slope) at 10 µM; shares compounds with KCC2 mod;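 active = thallium flux slope above the same plate's solvent-only control mean plus 3 SD; inconclusive = the two replicate wells disagree; inactive = no significant difference from solvent-only control wells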
KCC2 bumet counter = thallium flux despite bumetanide block in KCC2 cells, secondary assay 3; shares compounds with KCC2 mod; 3,700 tested, 49% active; AID 1714; normalized thallium flux at 10 µM; HEK293-KCC2 + bumetanide/ouabain, thallium flux FluoZin2; active compounds read high;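 active = thallium entry rate above the same plate's blocked-transporter control wells by more than 3 SD; inconclusive = the two repeat wells disagree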;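 note: raw slope of fluorescence over initial fluorescence between 10 and 20 s after thallium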
KCC2 sec2 = confirmation of human KCC2 transport modulators | normalized thallium flux at 10 µM | AID 1715 | 3,700 tested, 23% active | shares compounds with KCC2 mod | HEK293-KCC2, thallium flux FluoZin2 fluorescence; actives lie on both sides; F/F0 rise rate, 10–20 s post-thallium;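 active = thallium flux slope more than 3 SD above or below the plate's solvent-only control mean, mostly below; inconclusive = the two repeat wells disagreed; inactive = no significant shift from solvent-only controls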
HEK293 Tl flux = acts in parental HEK cells, KCC2 counter-screen; shares compounds with KCC2 mod; HEK293 parental cells, thallium flux FluoZin2, ouabain; baseline-ratio fluorescence slope, 10–20 s after thallium; thallium flux rate (normalised fluorescence) at 10 µM; 3,700 tested, 46% active;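 active = thallium flux rate significantly above the same plate's solvent-only control wells, beyond their mean plus 3 SD; inconclusive = the two replicate wells gave conflicting results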
KCC2 ouabain = KCC2 (human) modulation, ouabain retest; AID 1717; shares compounds with KCC2 mod; raw Tl+ flux slope (below DMSO = inhibition, above = activation) at 10 µM; HEK293-KCC2, thallium flux FluoZin2 fluorescence; bidirectional: low = inhibitor, high = activator; 3,700 tested, 48% active;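 active = thallium flux slope beyond 3 SD from same-plate DMSO control mean in most replicates, usually higher, sometimes lower; inconclusive = repeat tests gave conflicting results; inactive = no significant difference from controls in most replicates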;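 note: slope of initial-normalized fluorescence between seconds 10 and 20 after thallium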
HEK counter2 = parental HEK flux effect, counter-screen 2; AID 1718; thallium flux slope at 10 µM; shares compounds with KCC2 mod; HEK293 parental, thallium flux FluoZin-2 fluorescence slope; 3,700 tested, 33% active;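 active = thallium flux slope above the same plate's solvent-control mean plus 3 SD in both duplicate wells; inconclusive = duplicate wells that disagreed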;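 note: run without ouabain in cells lacking the KCC2 cotransporter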
A number is an active result; i = inactive; ? = inconclusive; nt = not tested or not shown. Hits are enriched below; roughly 3.7% of the tested compounds scored in any of these assays.

SMILES	Redox H2O2 prof	b-catenin transl	ROMK mod	MT stabilize HCS	KCC2 mod	KCC2 secondary	KCC2 bumet counter	KCC2 sec2	HEK293 Tl flux	KCC2 ouabain	HEK counter2
CCn1c(=O)cc(SCC(=O)Nc2ccc(C)cn2)c2ccccc21	i	i	i	i	i	nt	nt	nt	nt	nt	nt
O=C(Nc1ccccc1N1CCOCC1)c1ccccc1NS(=O)(=O)c1ccc(F)cc1	i	i	i	i	i	nt	nt	nt	nt	nt	nt
O=C1c2ccccc2C(O)(c2ccccc2)N1c1ccncc1 (stereo not drawn)	nt	i	nt	nt	i	nt	nt	nt	nt	nt	nt
O=C(COc1cccc(Br)c1)N/N=C/C(=O)c1ccccc1	i	i	i	i	5.9	i	0.014	i	0.012	?	0.015
COc1ccccc1OCC(=O)N1CC2(C)CC1CC(C)(C)C2 (stereo not drawn)	i	i	i	i	5	i	i	i	i	i	i
Cc1ccc2cc(CN(Cc3ccco3)C(=S)NCC3CCCO3)c(=O)[nH]c2c1 (stereo not drawn)	i	i	i	i	i	nt	nt	nt	nt	nt	nt
CC1=C(C(=O)OCCOc2ccccc2)C(c2ccc(C)o2)C2=C(CC(C)(C)CC2=O)N1 (stereo not drawn)	i	i	i	i	i	nt	nt	nt	nt	nt	nt
COc1ccc(OC)c(C2NC(=S)NC(C)=C2C(=O)Nc2ccccn2)c1 (stereo not drawn)	i	i	i	i	i	nt	nt	nt	nt	nt	nt
CCOC(=O)CNC(=O)CNC(=O)c1ccc(OCC(C)C)cc1	i	i	i	i	nt	nt	nt	nt	nt	nt	nt
CCOC(=O)c1ccc(NC2=CC(=O)CC(c3ccco3)C2)cc1 (stereo not drawn)	i	i	i	i	i	nt	nt	nt	nt	nt	nt
Oc1ccc(-c2csc(NCc3ccco3)n2)cc1	i	i	i	i	nt	i	i	i	0.00558	0.016	i
CN(C)c1cccc(C(=O)Nc2cc(C(F)(F)F)ccc2-n2cnc3ccccc32)c1	i	i	nt	i	i	nt	nt	nt	nt	nt	nt
CCC(C)(C)C1CCC2(CC1)NC(=O)N(CC(=O)Nc1nc(-c3ccc(C)cc3)cs1)C2=O (stereo not drawn)	i	i	i	i	i	nt	nt	nt	nt	nt	nt
C=CCN=C1CCCc2c1[nH]c1ccc(C)cc21	i	i	i	i	i	nt	nt	nt	nt	nt	nt
CN1CCN(CC(=O)Nc2nc(-c3ccccc3)cs2)CC1	i	i	i	i	nt	i	0.00874	i	i	i	i
CCN(CC)CCN(Cc1cc2cc(C)ccc2[nH]c1=O)C(=S)Nc1ccccc1	i	i	i	i	i	nt	nt	nt	nt	nt	nt
O=C(Nc1nnc(-c2ccco2)o1)c1cccc(Cl)c1	i	i	i	i	23.5	0.0193	0.0628	i	0.034	0.0488	0.0146
O=C(CN1C(=O)CSc2ccccc21)N1CCc2ccccc21	i	i	nt	i	-4.9	i	i	i	i	0.014	i
CCCN1CC(O)=C(C#N)C1=O	i	i	i	i	i	nt	nt	nt	nt	nt	nt
O=C(CSc1ncccc1-c1nc2ccccc2[nH]1)N1CCN(c2ccccc2F)CC1	i	i	nt	i	-4	i	i	0.025	i	?	i
COc1cc(-c2nc(C)c(C(C)=O)n2O)ccc1OCC(=O)Nc1ccc(Cl)cc1	i	i	i	i	i	nt	nt	nt	nt	nt	nt
O=C(C1CCCN(CCCc2ccccc2)C1)N1CCCCCC1 (stereo not drawn)	i	i	nt	i	i	nt	nt	nt	nt	nt	nt
COc1ccc(-n2c(NC(=O)c3ccco3)c(C#N)c3nc4ccccc4nc32)cc1	i	i	nt	i	i	nt	nt	nt	nt	nt	nt
COc1ccccc1N1CCN(C(=O)CN2C(=O)c3ccccc3S2(=O)=O)CC1	nt	i	nt	nt	i	nt	nt	nt	nt	nt	nt
S=C(N=Nc1ccccc1)NNc1ccccc1	i	i	nt	i	23	i	0.018	0.039	0.019	0.027	0.024
SMILES	Redox H2O2 prof	b-catenin transl	ROMK mod	MT stabilize HCS	KCC2 mod	KCC2 secondary	KCC2 bumet counter	KCC2 sec2	HEK293 Tl flux	KCC2 ouabain	HEK counter2
O=C(C[n+]1cc(-c2ccc(F)cc2)n2c1CCC2)Nc1nc(-c2ccc(F)cc2)cs1	i	i	nt	i	i	nt	nt	nt	nt	nt	nt
O=C(Nc1nc(=O)n(C(=O)c2cccc(C(F)(F)F)c2)s1)c1ccccc1	nt	i	nt	nt	-4.3	i	i	0.0244	i	0.0159	i
CC[C@H](CO)Nc1nc(Nc2cccc(Cl)c2)c2ncn(C(C)C)c2n1	nt	i	nt	nt	-2.6	i	i	?	i	i	i
CC1CCCCN1S(=O)(=O)c1ccc(C(=O)Nc2sccc2C(N)=O)cc1 (stereo not drawn)	i	i	nt	i	-3.95	i	i	i	i	i	i
COc1ccc(CCNc2oc(COc3ccc(Br)cc3)nc2C#N)cc1OC	i	nt	nt	i	nt	nt	nt	nt	nt	nt	nt
O=C(O)/C(=C\c1ccc(Cl)c([N+](=O)[O-])c1)c1ccc(S(=O)(=O)N2CCCCC2)s1	i	i	i	i	-7.8	i	i	i	i	0.011	i
CN(C)c1ccc(C(c2ccc(N(C)C)cc2)c2ccc([N+](=O)[O-])cc2)cc1	nt	i	nt	nt	i	nt	nt	nt	nt	nt	nt
CC(C)N(C(=O)CSc1nc2c([nH]1)c(=O)n(C)c(=O)n2C)c1ccccc1	i	i	nt	i	-3.7	i	i	i	i	i	i
CN1CCN(NC(=O)c2ccc(Cl)s2)CC1	i	i	i	i	i	nt	nt	nt	nt	nt	nt
COc1ccc(/C=C/CN2CCN(Cc3ccc(F)cc3)C(CCO)C2)cc1 (stereo not drawn)	i	i	i	i	i	nt	nt	nt	nt	nt	nt
CN(C)c1nc(N(C)C)nc(N(C#N)CN2C(=O)c3ccccc3C2=O)n1	i	i	nt	i	i	nt	nt	nt	nt	nt	nt
O=C(Nc1cccnc1)C1CCC(CNS(=O)(=O)c2cccc3nsnc23)CC1 (stereo not drawn)	nt	i	i	nt	i	nt	nt	nt	nt	nt	nt
Cc1cccc(OCCc2nnc(N)s2)c1C	i	i	i	i	-5.9	i	i	0.026	i	?	i
COc1ccc(Nc2nc(Nc3ccc(OC)cc3)nc(SC3=NCCS3)n2)cc1	i	nt	i	i	i	nt	nt	nt	nt	nt	nt
Cc1cccc(Nc2n[nH]c(=S)s2)c1C	i	i	nt	i	-5.3	i	i	0.017	i	0.0074	?
CC1=C(C(=O)OC2CCCCC2)C(c2ccc(C)o2)C2=C(CCCC2=O)N1 (stereo not drawn)	i	i	i	i	i	nt	nt	nt	nt	nt	nt
Cc1[nH]n(-c2ccccc2)c(=O)c1C(=O)c1ccc(Cl)cc1	nt	i	nt	nt	11	i	0.021	0.04	0.022	0.03	0.024
Cc1nc2ccccc2c(=O)n1/N=C/c1ccccn1	i	i	nt	i	i	nt	nt	nt	nt	nt	nt

Compound activity deposited in PubChem BioAssay by several laboratories.
